Measurements: ChEMBL document CHEMBL1149217, “3-trifluoromethyl-4-nitro-5-arylpyrazoles are novel K(ATP) channel agonists” (Bioorg Med Chem Lett, 2004)
pEC50: −log10 of the molar value.

How the values were obtained:
[1] = target: Sulfonylurea receptor 1, Kir6.2 (Homo sapiens, UniProt Q09428+Q14654); assay: […] of human KATP (SUR1/Kir6.2) channel expressed in Xenopus oocytes; assay type: functional, cell-based, Oocyte
How it was run: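 ATP-sensitive K+ currents were recorded by excised-patch clamp from inside-out macropatches pulled from Xenopus oocytes expressing human SUR1/Kir6.2. Values are means of 3-6 experiments.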

[2] = target: T1, Sulfonylurea receptor 1, Kir6.2 (Homo sapiens) (UniProt Q14654+Q09428); assay: Percent maximal agonist response of human KATP (SUR1/Kir6.2) channel expressed in Xenopus oocytes; assay type: functional, cell-based; settings: Oocyte
How it was run: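 ATP-sensitive K+ currents were recorded by excised-patch clamp from inside-out macropatches pulled from Xenopus oocytes expressing human SUR1/Kir6.2. Compounds were tested across a dose range to give dose–response curves. […] Values are means of 3-6 experiments.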

[3] = target: T1, Sulfonylurea receptor 1, Kir6.2 (Homo sapiens); assay: Percent maximal agonist response of human KATP (SUR1/Kir6.2) channel expressed in Xenopus oocytes at 30 uM; assay type: functional, cell-based; settings: Oocyte
How it was run: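 Inside-out macropatches were excised from Xenopus oocytes expressing human SUR1/Kir6.2, and ATP-sensitive K+ currents were recorded. […] Means of 3-6 experiments.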

Chain of Sulfonylurea receptor 1, Kir6.2 (Q14654 whole entry): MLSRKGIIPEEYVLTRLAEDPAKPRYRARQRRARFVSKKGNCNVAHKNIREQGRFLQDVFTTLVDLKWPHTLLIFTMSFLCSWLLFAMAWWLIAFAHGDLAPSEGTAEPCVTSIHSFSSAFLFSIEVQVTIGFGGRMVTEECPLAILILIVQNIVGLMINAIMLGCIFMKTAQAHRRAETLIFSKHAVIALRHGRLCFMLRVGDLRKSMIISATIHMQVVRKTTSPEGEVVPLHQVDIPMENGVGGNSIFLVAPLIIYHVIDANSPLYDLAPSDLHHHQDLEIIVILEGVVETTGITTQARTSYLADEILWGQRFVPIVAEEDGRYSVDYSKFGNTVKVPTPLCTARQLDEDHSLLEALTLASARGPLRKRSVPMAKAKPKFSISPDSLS
Chain of Sulfonylurea receptor 1, Kir6.2 (Q09428 whole entry): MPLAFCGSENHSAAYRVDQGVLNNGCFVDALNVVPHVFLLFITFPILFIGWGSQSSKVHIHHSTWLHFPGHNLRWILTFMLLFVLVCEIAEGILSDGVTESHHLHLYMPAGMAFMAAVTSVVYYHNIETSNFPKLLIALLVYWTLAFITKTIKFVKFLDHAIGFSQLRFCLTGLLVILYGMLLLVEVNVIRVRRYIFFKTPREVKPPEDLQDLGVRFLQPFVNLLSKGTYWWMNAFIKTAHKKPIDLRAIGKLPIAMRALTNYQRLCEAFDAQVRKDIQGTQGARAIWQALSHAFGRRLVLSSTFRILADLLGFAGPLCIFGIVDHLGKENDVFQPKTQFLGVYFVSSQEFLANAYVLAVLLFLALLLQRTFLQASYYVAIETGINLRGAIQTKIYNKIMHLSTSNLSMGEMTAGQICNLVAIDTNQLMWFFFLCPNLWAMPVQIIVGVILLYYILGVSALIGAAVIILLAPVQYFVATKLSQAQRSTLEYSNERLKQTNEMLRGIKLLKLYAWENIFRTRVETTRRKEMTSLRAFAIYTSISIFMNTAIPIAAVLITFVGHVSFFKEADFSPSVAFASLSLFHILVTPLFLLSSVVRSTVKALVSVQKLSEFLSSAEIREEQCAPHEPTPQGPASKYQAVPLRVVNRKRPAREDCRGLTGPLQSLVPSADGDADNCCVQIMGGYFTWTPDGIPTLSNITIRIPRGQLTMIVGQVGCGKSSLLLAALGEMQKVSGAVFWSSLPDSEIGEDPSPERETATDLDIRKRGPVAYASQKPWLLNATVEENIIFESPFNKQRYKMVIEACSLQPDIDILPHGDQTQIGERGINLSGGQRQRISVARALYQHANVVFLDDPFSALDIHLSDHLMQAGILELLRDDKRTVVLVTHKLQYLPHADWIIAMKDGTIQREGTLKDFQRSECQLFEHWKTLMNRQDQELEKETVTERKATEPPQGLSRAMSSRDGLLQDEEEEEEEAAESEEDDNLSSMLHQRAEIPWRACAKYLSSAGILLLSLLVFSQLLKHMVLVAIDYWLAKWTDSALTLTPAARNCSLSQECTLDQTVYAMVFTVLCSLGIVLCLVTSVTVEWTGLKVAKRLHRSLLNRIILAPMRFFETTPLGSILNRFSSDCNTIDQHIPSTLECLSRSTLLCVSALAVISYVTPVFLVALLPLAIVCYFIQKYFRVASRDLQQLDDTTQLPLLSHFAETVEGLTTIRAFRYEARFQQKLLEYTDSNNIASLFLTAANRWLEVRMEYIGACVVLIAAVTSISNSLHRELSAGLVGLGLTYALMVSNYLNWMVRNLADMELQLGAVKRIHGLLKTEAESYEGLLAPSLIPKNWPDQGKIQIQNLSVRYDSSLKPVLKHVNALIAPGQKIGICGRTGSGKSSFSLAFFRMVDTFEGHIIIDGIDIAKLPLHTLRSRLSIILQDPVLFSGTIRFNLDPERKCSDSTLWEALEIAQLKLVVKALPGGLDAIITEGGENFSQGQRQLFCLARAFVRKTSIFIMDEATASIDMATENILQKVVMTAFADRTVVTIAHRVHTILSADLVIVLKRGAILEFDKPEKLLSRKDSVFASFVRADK

Row | SMILES | pEC50 [1] | Max response [2] [%] | Max response [3] [%]
1 | O=[N+]([O-])c1ccc(-c2noc(C(F)(F)F)c2[N+](=O)[O-])cc1 | < 4.52 |  | 
2 | O=[N+]([O-])c1c(C(F)(F)F)n[nH]c1-c1ccc(C(F)(F)F)cc1C(F)(F)F | 6.27 | 197 | 
3 | O=[N+]([O-])c1c(-c2ccc(F)cc2F)n[nH]c1C(F)(F)F | 5.94 |  | 
4 | O=[N+]([O-])c1c(C(F)(F)F)n[nH]c1-c1ccc(F)cc1F |  | 113 | 
5 | O=[N+]([O-])c1c(C(F)(F)F)n[nH]c1-c1ccccc1 | 4.52 |  | 38
6 | CC1=Nc2ccc(Cl)cc2S(=O)(=O)N1 |  | 100 | 
7 | O=[N+]([O-])c1ccc(-c2cc(C(F)(F)F)[nH]n2)cc1 | < 4.52 |  | 8
8 | O=[N+]([O-])c1ccc(-c2[nH]nc(C(F)(F)F)c2[N+](=O)[O-])cc1 | 6.15 | 94 | 
